For assay [1], the target named is T1, Steryl-sulfatase (Homo sapiens, UniProt P08842).
T1 sequence (P08842 whole entry): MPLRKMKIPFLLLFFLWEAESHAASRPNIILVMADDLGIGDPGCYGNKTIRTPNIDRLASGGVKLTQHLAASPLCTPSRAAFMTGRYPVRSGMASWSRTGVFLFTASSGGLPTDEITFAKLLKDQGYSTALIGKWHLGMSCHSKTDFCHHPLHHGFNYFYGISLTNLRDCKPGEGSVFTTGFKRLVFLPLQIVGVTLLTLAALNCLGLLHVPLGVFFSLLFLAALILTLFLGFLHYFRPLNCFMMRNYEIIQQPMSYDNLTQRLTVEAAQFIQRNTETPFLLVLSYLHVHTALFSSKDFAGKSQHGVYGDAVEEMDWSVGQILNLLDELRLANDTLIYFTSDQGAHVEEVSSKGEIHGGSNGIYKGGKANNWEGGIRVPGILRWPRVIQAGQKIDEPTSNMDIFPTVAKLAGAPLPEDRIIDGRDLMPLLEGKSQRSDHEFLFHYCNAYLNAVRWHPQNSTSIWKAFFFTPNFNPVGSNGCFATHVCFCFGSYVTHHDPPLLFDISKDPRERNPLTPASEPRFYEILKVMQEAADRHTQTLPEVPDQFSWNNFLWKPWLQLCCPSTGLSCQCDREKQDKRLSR
The assay is described as follows: Inhibitory activity against purified human Steroid sulfatase. The gist of the method: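 Homogeneous human STS, purified from recombinant CHO cells, cleaves 4-methylumbelliferyl sulfate (4-MUS). The reaction is followed in a discontinuous fluorimetric assay with and without inhibitor, using a 1 h incubation in the standard format. The IC50 is taken from the inhibition data.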

Assay [2] concerns the target T1, Steryl-sulfatase. The experiment in a line: Inhibitory constant against purified human Steroid sulfatase. In short, it runs like this:
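Kinetic study with purified recombinant human STS and 4-MUS substrate in the discontinuous fluorimetric assay. Substrate turnover rates are measured at various inhibitor concentrations and replotted as Hanes diagrams. Kapp/Vapp ratios are plotted against inhibitor concentration, and Ki is read from the abscissa intercept. Pre-incubation and dextran-activated charcoal treatment were used to test reversibility.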

Assay [3] has as its target T1, Steryl-sulfatase. The experiment in a line: Inhibitory activity against Steroid sulfatase expressed in CHO cells. The class given is cell-based. In short, it runs like this: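 Intact CHO cells over-expressing recombinant human STS are given 4-MUS as substrate, using the assay variant for reversible inhibitors. STS activity is measured in the presence of inhibitor, and the IC50 is derived.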

The subject of a further assay is MCF7. The assay is described as follows: Growth stimulation of estrogen receptor positive MCF-7 human breast cancer cells with compound up to 10 uM; not estrogenic. The class given is functional, cell-based.

One may read the IC50 as the concentration that inhibits the measured activity by half. Low values mean greater potency, high ones weaker potency. One may read the Ki as a dissociation constant, usually derived from enzyme kinetics or from competition with a known ligand. High values mean a looser hold on the target, low ones a stronger hold on the target.

Turning to `O=C(Cc1ccccc1)O[C@H]1C[C@H]2CC[C@@H](C1)N2C(=O)NS(=O)(=O)c1cc(C(F)(F)F)cc(C(F)(F)F)c1`, the IC50 is 0.084 µM against Steryl-sulfatase [1] and 1.89 µM at Steryl-sulfatase [3]. For the same compound, the affinity on Steryl-sulfatase [2], expressed as Ki, was 0.076 µM.

At Steryl-sulfatase [2], `C[C@]12CC[C@@H]3c4ccc(OS(N)(=O)=O)cc4CC[C@H]3[C@@H]1CCC2=O` [EMATE] yielded a Ki of 0.67 µM. The concentration for half-maximal inhibition (IC50) at Steryl-sulfatase [3] is 0.03 µM.

Regarding `Cc1ccc(S(=O)(=O)NC(=O)N2[C@@H]3CC[C@H]2C[C@@H](OC(=O)Cc2ccccc2)C3)cc1`, the 50% inhibitory concentration (IC50) was 16.6 µM against Steryl-sulfatase [1] and 37.1 µM at Steryl-sulfatase [3].

Consider `O=C(Cc1ccccc1)O[C@H]1C[C@H]2CC[C@@H](C1)N2C(=O)NS(=O)(=O)c1ccc(Br)cc1`, for which the Ki on Steryl-sulfatase [2] is 1.85 µM. The same compound showed an IC50 on Steryl-sulfatase [3] of 6.15 µM.

In the case of `O=C(Cc1ccccc1)OC1CCN(C(=O)NS(=O)(=O)c2ccc(Cl)cc2)CC1`, the values for the IC50 against Steryl-sulfatase [1] and against Steryl-sulfatase [3] were more than 100 µM and more than 30 µM, respectively.

As for `N#CC1(OC(=O)Cc2ccccc2)CCN(C(=O)NS(=O)(=O)c2ccc(Cl)cc2)CC1`, the IC50 came out at 13 µM against Steryl-sulfatase [1] and 24.5 µM against Steryl-sulfatase [3].

At Steryl-sulfatase [2], `O=C(Cc1ccccc1)O[C@H]1C[C@H]2CC[C@@H](C1)N2C(=O)NS(=O)(=O)c1ccc(C(F)(F)F)cc1` yielded an inhibition constant (Ki) of 0.53 µM. For the same compound, the IC50 on Steryl-sulfatase [3] worked out at 7.47 µM.

`O=C(Cc1ccccc1)O[C@H]1C[C@H]2CC[C@@H](C1)N2C(=O)NS(=O)(=O)c1ccc(Cl)cc1` displayed a Ki at Steryl-sulfatase [2] of 2.4 µM. At Steryl-sulfatase [3], the IC50 was 6.72 µM.

`O=C(Cc1ccccc1)O[C@H]1C[C@H]2CC[C@@H](C1)N2C(=O)NS(=O)(=O)c1ccccc1`: the concentration for half-maximal inhibition (IC50) was more than 100 µM at Steryl-sulfatase [1] and more than 30 µM against Steryl-sulfatase [3].

For `O=C(Cc1ccccc1)O[C@H]1C[C@H]2CC[C@@H](C1)N2C(=O)NS(=O)(=O)c1ccc(F)cc1`, the concentration for half-maximal inhibition (IC50) was found to be 50 µM against Steryl-sulfatase [1] and 39.2 µM against Steryl-sulfatase [3].

On to `O=C(Cc1ccccc1)O[C@H]1C[C@H]2CC[C@@H](C1)N2C(=O)NC(=O)c1ccc(Cl)cc1`, for which the inhibition constant Ki at Steryl-sulfatase [2] was determined as 5.8 µM. On Steryl-sulfatase [3], this compound had an IC50 of 10.4 µM.

In the case of `O=C(Cc1ccccc1)O[C@H]1C[C@H]2CC[C@@H](C1)N2C(=O)CS(=O)(=O)c1ccc(Cl)cc1`, the IC50 against Steryl-sulfatase [1] is 6.2 µM; at Steryl-sulfatase [3] it was 4.32 µM.

Consider `O=C(NN1[C@@H]2CC[C@H]1C[C@@H](OC(=O)Cc1ccccc1)C2)NS(=O)(=O)c1ccc(Cl)cc1`, for which the Activity entry in the assay with MCF7 is “not estrogenic”. In addition, on Steryl-sulfatase [2], the affinity corresponds to a Ki of 0.89 µM. The compound further had an IC50 against Steryl-sulfatase [3] of 3.84 µM.

For the origin of these results see ChEMBL document CHEMBL1136312, “Nortropinyl-arylsulfonylureas as novel, reversible inhibitors of human steroid sulfatase” (Bioorg Med Chem Lett, 2003).
